Screening data as filed in PubChem BioAssay.
MT1-MMP act inh = inhibitors of human MT1-MMP activation | GFP/RFP ratio change, % at 20 µM | HT1080 RFP-PRO-GFP cells, GFP/RFP ratio fluorescence, overnight; percent of plate control window, DMSO zero | P50281 | AID 651647 | actives 0.061% (n = 360,000);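 active means GFP/RFP ratio change of at least 30% with cell ATP level not reduced by more than half and red fluorescence within 50% of control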
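system = RFP-PRO-GFP reporter HT1080 cells | dosing = 20 µM single dose, 1% DMSO | timing = overnight cell settling, then overnight compound exposure, 37 °C, 5% CO2 | read-out basis = GFP/RFP fluorescence ratio | controls = DMSO and RFP-L50D-GFP cell wells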
ADAM10 inh = inhibitors of human ADAM10. O14672. recombinant ADAM10, EDANS/DABCYL FRET peptide cleavage, 3 h. inhibition, % at 7 µM. actives 0.62% (n = 370,000). AID 720582;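 active means inhibition above a per-campaign cutoff equal to the mean of compounds falling between control-based bounds plus 3 SD, cut at about 20% in these data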;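 further: 0% = DMSO wells while the 100% control is not disclosed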
NR3A LBD binder = modulates the human NR3A ligand-binding domain. NR3A LBD differential scanning fluorimetry, Tm shift; 0% = protein alone, 100% = glycine-bound protein. Tm shift relative to glycine control, % at 25 µM. actives 2.5% (n = 340,000). AID 1259313;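 active means melting temperature shift of at least 10% of the positive control shift, at one fixed dose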
SKN-1 inh = inhibitors of C. elegans SKN-1. C. elegans VP596 Pgst-4::GFP/RFP ratio, acrylamide-induced, 24 h. inhibition, % at 21.8 µM. actives 0.49% (n = 360,000). AID 624304;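 active means interference check ratio from 0.5 to 1.5 plus GFP to RFP signal ratio inhibition reaching or exceeding a fixed threshold, cut at about 30% in these data, passing the limit was not always enough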
ADAM17 inh = inhibits human ADAM17; recombinant ADAM17, EDANS/DABCYL FRET peptide cleavage; inhibition, % at 6.95 µM; actives 0.83% (n = 370,000); AID 720648;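 active means inhibition above the mean of compounds lying between control limits plus 3 SD, set per campaign, cut at about 8.5% in these data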;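 further: 0% = DMSO-only wells as the low control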
Target sequence (P78536 215-824 limits assumed): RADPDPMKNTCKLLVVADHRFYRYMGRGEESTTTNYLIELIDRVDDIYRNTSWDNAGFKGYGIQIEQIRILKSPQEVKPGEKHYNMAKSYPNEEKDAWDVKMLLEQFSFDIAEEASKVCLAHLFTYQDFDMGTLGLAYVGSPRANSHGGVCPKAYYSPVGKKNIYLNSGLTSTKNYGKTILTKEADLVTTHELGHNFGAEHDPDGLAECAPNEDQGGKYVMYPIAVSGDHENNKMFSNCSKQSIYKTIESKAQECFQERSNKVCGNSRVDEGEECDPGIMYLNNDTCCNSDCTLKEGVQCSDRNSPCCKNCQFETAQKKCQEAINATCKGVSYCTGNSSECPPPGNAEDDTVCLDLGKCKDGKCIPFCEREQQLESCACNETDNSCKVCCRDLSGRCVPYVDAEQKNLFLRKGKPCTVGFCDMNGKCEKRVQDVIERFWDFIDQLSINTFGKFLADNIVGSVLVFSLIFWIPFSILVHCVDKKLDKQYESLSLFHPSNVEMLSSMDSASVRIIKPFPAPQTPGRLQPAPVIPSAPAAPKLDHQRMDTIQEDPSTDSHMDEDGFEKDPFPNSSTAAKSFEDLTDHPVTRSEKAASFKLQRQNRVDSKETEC
MPTP block = permeability transition pore inhibition; AID 602449; inhibition, % at 10 µM; actives 1.4% (n = 360,000); isolated mouse mitochondria, Ca2+ swelling absorbance, 30 min;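 active means inhibition of 50% or more, scaled per plate between neutral and stimulator controls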;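 further: 0% = DMSO wells given calcium and 100% = 1 mM EGTA wells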
Active calls of the source: *; nt = no result shown. Most compounds without a hit are left out; they make up all but 4.7% or so of the library.

SMILES | MT1-MMP act inh | ADAM10 inh | NR3A LBD binder | SKN-1 inh | ADAM17 inh | MPTP block
Cc1cccc(C(=O)Oc2ccc(/C=N/NC(=O)c3ccccc3O)cc2)c1 | 19.7 | -16.8 | 19.4* | -4.0 | -5.4 | 9.0
COc1cccc(NC(=S)N2c3ccccc3CC2C)c1 (stereo not drawn) | -4.0 | -4.3 | -2.3 | -8.0 | -3.8 | -0.3
Cc1nnc(NC(=O)CSc2nnc(Cc3ccccc3)n2-c2ccccc2)s1 | -2.5 | -5.4 | -0.2 | -5.7 | -5.7 | -4.4
CCn1nc(C)c(NC(=O)CCSc2nc(-c3ccco3)cc(C(F)(F)F)n2)c1C | 8.8 | -5.1 | 557.2* | -14.2 | -3.1 | 1.5
O=c1/c(=C\c2ccc(O)cc2)sc2n1C(c1ccccc1)C(c1ccccc1)=NN=2 (stereo not drawn) | -65.0 | 4.5 | 14.6* | 1.2 | 2.8 | -4.9
N#Cc1cccc(NC(=O)c2ccccc2C(=O)O)c1 | 6.6 | 6.9 | -1.1 | 6.7 | -2.0 | -0.9
COc1ccccc1NC(=O)c1nnn(CC(=O)Nc2cc(C)cc(C)c2)c1N | 2.4 | -114.7 | -3.4 | -1.8 | -35.0 | 0.4
Cc1ccc(CSc2nc3ccccc3cc2C=O)cc1 | 2.1 | 5.0 | -12.3 | 41.7* | 0.7 | 1.8
O=C(CNC(=O)c1ccccc1O)N/N=C/c1cc(Br)ccc1OC(=O)/C=C/c1ccco1 | nt | -16.4 | 12.6* | nt | -4.8 | nt
COc1cccc(N2CC(C(=O)Nc3nnc(SCC(=O)Nc4ccc(NC(C)=O)cc4)s3)CC2=O)c1 (stereo not drawn) | 0.3 | -4.3 | 3.1 | 10.4 | 0.1 | -1.5
COc1ccc(NC(=O)c2cc(Br)ccc2Cl)c(OC)c1 | 1.0 | -3.4 | -0.5 | -0.3 | -1.4 | -2.1
O=C(CNc1ccccc1)N/N=C/c1c(O)ccc2ccccc12 | -2.5 | -2.6 | 20.2* | 14.9 | -0.1 | 5.8
CC(C)CCNC(=O)c1cnn2c(C(F)(F)F)cc(-c3ccco3)nc12 | 0.7 | -146.9 | -4.1 | 43.9* | -42.9 | -1.3
Cc1cnc(C(=O)Nc2ccc(OC(F)(F)F)cc2)cn1 | 1.9 | 2.2 | -1.3 | -11.9 | -1.1 | 0.7
O=C(CCCOc1ccccc1)N1CCN(c2ccc(F)cc2)CC1 | 9.9 | 4.0 | -0.8 | 7.1 | -2.8 | -0.2
CC(=O)Nc1ccc(S(=O)(=O)N(C)CCOCc2ccccc2)cc1 | -1.2 | 8.4 | 15.6* | 1.1 | 0.8 | 1.3
Cn1c(=O)[nH]c(=O)c2c1nc(N1CCCCC1)n2CC(O)COc1ccc([N+](=O)[O-])cc1 (stereo not drawn) | 3.2 | -2.0 | 0.7 | -6.7 | -0.5 | -1.5
O=S(=O)(c1ccccc1)c1cnn2c(C(F)(F)F)cc(-c3ccc(F)cc3)nc12 | 0.8 | -23.3 | 14.2* | -13.1 | -6.1 | 3.5
Cc1noc(C)c1S(=O)(=O)N(CC(=O)N1CCc2ccccc21)c1ccc(C(C)C)cc1 | -4.0 | 3.1 | 2.6 | 9.2 | 1.0 | 1.1
C=CCSc1nnc2nc3c(nn12)c1cc(C)ccc1n3CC=C | -1.4 | 0.1 | -1.5 | 38.1* | 2.3 | 0.2
COc1cc(SSc2cc(OC)cc([N+](=O)[O-])c2N)c(N)c([N+](=O)[O-])c1 | 18.2 | 14.4 | 37.3* | 10.2 | 5.2 | 8.4
COc1cc(-c2cc(C(=O)O)c3cc4ccccc4cc3n2)cc(OC)c1OC | 10.6 | -38.8 | nt | 2.8 | -11.6 | -0.6
Cc1cccc(C2=NN(c3ccccc3)[C@@H](C(=O)N3CCOC3=O)[C@@H]2C)c1 | -0.6 | -61.9 | -1.7 | -1.6 | -17.4 | 0.4
Cc1nc(C)c(-c2csc(Nc3ccc(S(N)(=O)=O)cc3)n2)s1 | 3.8 | 3.2 | 32.0* | 15.3 | -4.2 | 0.6
COc1ccc(Nc2nc(=O)c3cc([N+](=O)[O-])ccc3s2)cc1 | 2.6 | -2.2 | 13.5* | -1.6 | -3.5 | 2.5
SMILES | MT1-MMP act inh | ADAM10 inh | NR3A LBD binder | SKN-1 inh | ADAM17 inh | MPTP block
O=S(=O)(Nc1ccc(C(F)(F)F)cc1)c1cnc[nH]1 | -6.2 | 10.9 | 0.9 | 38.4* | -1.3 | -0.7
OC(COc1ccc(OCc2ccccc2)cc1)CN1CCCCC1 (stereo not drawn) | 3.8 | -0.2 | -0.1 | 14.8 | -3.1 | 0.0
Cc1cccc2c1CC(C)(C)N=C2C1=C(O)CCCC1=O | -1.5 | 14.2 | 14.0* | 10.6 | -0.9 | -3.4
CC(C)NC(=O)CS(=O)(=O)c1ccccc1 | -0.7 | -0.8 | 0.3 | 5.6 | -4.1 | -2.3
O=C(NCc1ccco1)c1ccc(S(=O)(=O)N2CCCCC2)cc1 | -2.3 | -3.3 | 0.3 | -4.2 | 1.7 | -2.8
COc1ccc(-n2c(SCC(=O)Nc3ccc(C)cc3)nc(O)c(Cc3ccccc3)c2=O)cc1 | 3.6 | -3.1 | -6.5 | 3.3 | -1.5 | -0.4
CCOC(=O)c1c(C)[nH]c(C(=O)COC(=O)/C=C/c2ccc(OC(F)F)cc2)c1C | -1.5 | -1.6 | 13.1* | 1.4 | -4.0 | 0.0
Cc1ccc(NC(=O)CNc2cccc(S(=O)(=O)N3CCCC3)c2)cc1F | -2.8 | 4.5 | -2.8 | 4.9 | 3.5 | 2.7
CCOC(=O)C1=C(O)C(=O)N(c2ccccc2)C1c1cccc([N+](=O)[O-])c1 (stereo not drawn) | 8.2 | -3.4 | -1.2 | 12.8 | -4.6 | 3.2
O=c1cc(-c2ccc(O)cc2)oc2cc(O)cc(O)c12 | -14.6 | -7.0 | 17.4* | -14.1 | -2.5 | 0.8
O=C(NCCCCC(NC(=O)c1ccc([N+](=O)[O-])cc1)C(=O)O)c1ccc([N+](=O)[O-])cc1 (stereo not drawn) | 2.7 | 1.5 | 1.7 | 4.7 | -2.9 | -4.8
COc1cc(/C=C/c2nc(N)nc(-c3ccccc3O)n2)cc(OC)c1OC | -7.0 | -5.2 | 0.1 | 26.8 | 0.6 | -0.4
Cc1cccc(C2C3=C(Nc4[nH]n(-c5ccccc5)c(=O)c42)c2ccccc2C3=O)c1 (stereo not drawn) | 13.9 | 16.4 | 2.0 | 18.4 | 9.8* | 41.0
O=C(Nc1cccc(Br)c1)c1ccn[nH]1 | 2.6 | 0.9 | 26.9* | 0.2 | -0.8 | 7.9
C/C(=N/Nc1ccc(C(=O)c2c(C)cc3ccccn23)cc1[N+](=O)[O-])c1ccc(O)cc1 | 24.8 | -2.5 | 11.0* | 5.3 | -4.0 | 5.2
CC(=O)NS(=O)(=O)c1ccc(NC(=O)CCC(=O)Oc2ccc(C)cc2)cc1 | 4.8 | -7.1 | 0.3 | -10.0 | -5.0 | 0.3
